# Data from article PMC5679172 (The Journal of Experimental Medicine, 2017).
# Columns and labels:
# Type in all cases: cell-based, mouse
# [1] = test system: LPS-induced priming; assay: LPS-induced priming in BMDMs; details: for LPS-induced TNF-α production or pro–IL-1β expression: BMDMs treated with inhibitor before LPS stimulation
# [2] = test system: potassium efflux; assay: intracellular potassium detection in BMDMs; details: LPS-primed Nlrp3−/− BMDMs
# How it was run: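 BMDMs plated overnight and primed with LPS 50 ng/ml for 3 h, then given test compound for 30 min and nigericin for 30 min. […] Intracellular K+ quantified by ICP optical emission spectrometry with yttrium as internal standard.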
# [3] = test system: chloride efflux; assay: intracellular chloride detection in BMDMs; details: LPS-primed Nlrp3−/− BMDMs
# How it was run: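 BMDMs plated overnight and primed with LPS 50 ng/ml for 3 h, then given test compound for 30 min and nigericin for 15 min. Cells lysed in water for 15 min at 37°C and spun at 10,000 g for 5 min. Supernatant mixed with MQAE and signal read on a plate reader. Residual extracellular chloride subtracted using a control.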
# [4] = test system: NLRC4 inflammasome; assay: Salmonella infection-induced NLRC4 inflammasome activation in BMDMs; details: LPS-primed BMDMs, IL-1β ELISA
# How it was run: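 BMDMs plated at 5 × 10^5/ml and primed next day with LPS 50 ng/ml for 3 h. Test compound added for 30 min, then cells infected with Salmonella typhimurium for 4 h. Supernatant IL-1β measured by ELISA.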
# [5] = test system: AIM2 inflammasome; assay: cytosolic poly; details: LPS-primed BMDMs, cytosolic double-stranded DNA poly(dA:dT), IL-1β ELISA
# How it was run: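 BMDMs plated at 5 × 10^5/ml and primed next day with LPS 50 ng/ml for 3 h. Test compound added for 30 min, then poly(dA:dT) (0.5 µg/ml) delivered by lipofection for 4 h. Supernatant IL-1β measured by ELISA.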
SMILES,LPS-induced TNF-α production or pro–IL-1β expression [1],nigericin-induced potassium efflux (decrease of intracellular potassium) [2],nigericin-induced chloride efflux (decrease of intracellular chloride) [3],LPS-induced priming effects ([1]; BMDMs),NLRC4 inflammasome activation [4],AIM2 inflammasome activation [5]
Cc1ccc(S(=O)(=O)/C=C/C#N)cc1 [BAY 11-7082],could suppress,–,–,–,–,–
"CC(O)CC(=O)O (stereo not drawn) [BHB, β-hydroxybutyrate]",could suppress,could suppress,–,–,–,–
CC(C)(O)c1coc(S(=O)(=O)NC(=O)Nc2c3c(cc4c2CCC4)CCC3)c1 [MCC950],–,could not,could inhibit,no effect,–,–
O=C(O)c1ccccc1Nc1cccc(C(F)(F)F)c1 [flufenamic acid],could suppress,could not,blocked,–,–,–
O=C(/C=C/c1ccc(O)cc1)c1ccc(O)cc1O [isoliquiritigenin],could suppress,–,–,–,–,–
Cc1cccc(Nc2ccccc2C(=O)O)c1C [mefenamic acid],could suppress,–,–,–,–,–
C=C1C(=O)O[C@H]2[C@H]1CC/C(C)=C/CC[C@@]1(C)O[C@@H]21 [parthenolide],could suppress,–,–,–,could also inhibit,could also inhibit
C[S+]([O-])CCCCN=C=S (centres unmarked) [sulforaphane],could suppress,–,–,–,could also inhibit,could also inhibit
